Compounds with a hit are over-represented: about 3.7% of the library has one in this group of screens.
MC4R antag cAMP = blocks human MC4R cAMP signaling; P32245; MC4R-expressing cells, MTII-stimulated cAMP, LANCE TR-FRET; inhibition, % at 6.5 µM; actives 0.48% (n = 360,000); AID 540295;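 active means inhibition above its plate's cutoff, the mean of tested wells on that plate plus 3 SD, cut at about 29% in these data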;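 further: 0% = Melanotan II alone and 100% = Melanotan II plus saturating MCL0020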
Target sequence (P32245 whole entry, looked up): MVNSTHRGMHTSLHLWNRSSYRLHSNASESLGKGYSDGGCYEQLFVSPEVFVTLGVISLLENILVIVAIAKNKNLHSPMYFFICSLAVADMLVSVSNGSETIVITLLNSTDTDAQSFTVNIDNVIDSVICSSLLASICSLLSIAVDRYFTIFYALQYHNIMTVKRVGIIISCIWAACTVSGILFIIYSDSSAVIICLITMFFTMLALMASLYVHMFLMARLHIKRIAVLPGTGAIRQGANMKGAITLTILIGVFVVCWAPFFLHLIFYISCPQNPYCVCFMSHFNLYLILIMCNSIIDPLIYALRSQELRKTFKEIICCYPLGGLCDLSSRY
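Test system: U2OS cells stably expressing human melanocortin 4 receptor (MC4R); also added: Melanotan II challenge; compound: 6.5 µM single dose; timing: 30-min compound preincubation, 1-h Melanotan II challenge, 1-h detection, room temperature; signal: Eu-cAMP/anti-cAMP TR-FRET, emission 671 nm; repeats: one well per compound, no replicates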
Granule exo inh = lytic granule exocytosis inhibition | TALL-104 LAMP-1 surface exposure, flow cytometry; cells stimulated with thapsigargin and PMA | inhibition, % at 10 µM | actives 0.66% (n = 360,000);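 active means inhibition above about 55%, limit read from the data; inconclusive means no clear call, values can overlap the other calls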
MC4R barr agon = activates human MC4R beta-arrestin recruitment. P32245. U2OS MC4R beta-arrestin complementation, luminescence; percent of melanotan II response, DMSO zero. activation, % at 8.9 µM. actives 0.98% (n = 360,000). AID 540308;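 active means activation above a per-plate cutoff, the mean activation of sample wells on that plate plus 3 SD, cut at about 8% in these data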
Myeloid diff 2 = promotes myeloid progenitor differentiation; ER-HoxA9 myeloid progenitors, lysozyme-GFP differentiation, flow cytometry; actives 1% (n = 360,000); calls only at 10 µM;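 active means normalized GFP-positive differentiation at or above the plate's own cutoff, the solvent-only control mean plus 3 SD; inconclusive means no clear call, values can overlap the other calls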;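 further: cells exposed to compound for four days before flow analysis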
EBI2 antag = EBI2 (human) antagonism | AID 651636 | P32249 | inhibition, % at 5 µM | actives 0.81% (n = 360,000) | EBI2 beta-arrestin recruitment, luminescence, 7a,25-OHC stimulated; in the data active means inhibition above about 38%;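 further: enzyme fragment complementation signal reports receptor beta-arrestin coupling in cells; 0% = agonist plus DMSO wells and 100% = wells without agonist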
MC4R barr conf = human MC4R beta-arrestin agonism confirmation; shares compounds with MC4R barr agon; U2OS MC4R beta-arrestin recruitment, luminescence; scaled DMSO 0%, Melanotan II 100%; activation, % at 8.9 µM; actives 31% (n = 2,400); AID 602192;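 active means mean activation across replicates above the hit cutoff set in the earlier primary screen, cut at about 8% in these data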
MOR DOR agonist = OPRM1-OPRD1 heterodimer agonism counter-screen. shares compounds with MC4R barr agon. U2OS PathHunter beta-arrestin, beta-gal luminescence; percent of deltorphin B response, DMSO zero. activation, % at 9.2 µM. actives 5.8% (n = 2,400);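 active means mean activation across replicates exceeds the hit threshold derived in the earlier primary screen, cut at about 18% in these data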;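 further: 100% = deltorphin B at 0.9 µM final and 0% = DMSO alone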
Numbers without * were called inactive; i = inactive; ? = inconclusive; . = no result shown.

SMILES | MC4R antag cAMP | Granule exo inh | MC4R barr agon | Myeloid diff 2 | EBI2 antag | MC4R barr conf | MOR DOR agonist
CC(=O)c1c(C)[nH]c(C(=O)CSc2ncnc3sc(-c4ccccc4)cc23)c1C | 15 | 7 | 25* | i | -5 | 16* | 4
CCOC(=O)c1c(C)[nH]c(C(=O)CSc2ccc(Cl)cc2)c1C | -4 | 0 | 25* | i | 3 | 16* | 6
CCCCN1C(=O)C(CC(=O)NCCc2ccccn2)CC(C(=O)N(C(C)C)C(C)C)=C1C (centres undefined) | -3 | -5 | -2 | i | 2 | . | .
Cc1ccc(C(OCC(O)CNCc2ccc(F)cc2)c2ccccc2)cc1 (centres undefined) | 7 | 18 | 14* | i | 0 | 24* | 14
O=C(CSc1nnc(-c2cccs2)n1-c1ccccc1)Nc1ccccc1 | 22 | 0 | 11* | i | 8 | 2 | 7
CCCC(=O)N1CCC1(C)C(=O)NCc1ccccc1SC (centres undefined) | 3 | 6 | 0 | i | 8 | . | .
O=C(N/N=C/c1ccc(F)cc1)c1cc(-c2ccccn2)nc2ccccc12 | 0 | -1 | 16* | i | 6 | 0 | 11
CCOC(=O)c1ccc(N(C(=O)c2ccco2)C(C(=O)NC2CCCC2)c2ccncc2)cc1 (centres undefined) | 2 | 0 | -1 | i | -3 | . | .
COc1ccc(C2=NC(C)(C)Cc3cc(OC)c(OC)cc32)cc1OC | 2 | 0 | -2 | i | -5 | . | .
O=C(Nc1ccc(OC(F)(F)C(F)F)c(NC(=O)c2cccc(F)c2)c1)c1cccc(F)c1 | 14 | -7 | 21* | i | 8 | 7 | 4
O=C(Nc1ccc(Cl)cn1)C1CCN(c2ncnc3c2nc2n3CCCCC2)CC1 | 1 | -4 | -1 | i | 12 | . | .
COCCNC(=O)NC(=O)CN1CCN(C(c2ccccc2)c2ccccc2)CC1 | -7 | -3 | 0 | i | -4 | . | .
COc1ccc(NC(=O)c2sc3cc(C(F)(F)F)cnc3c2-c2cccs2)cc1 | 3 | -1 | 9.8* | i | 23 | -1 | 3
C=CCN(CC=C)C(=O)C1c2ccccc2Oc2ccccc21 | 13 | -10 | -1 | i | 1 | . | .
N#CCC(CNc1ncc(C(F)(F)F)cc1Cl)OC(=O)c1ccc(Cl)cc1 (centres undefined) | 0 | -2 | 0 | i | 11 | . | .
CCCc1nc2ccc(C)cn2c1Cc1ccccc1C(F)(F)F | . | -3 | . | i | -1 | . | .
CC(C)c1ccc(/C=N/NC(=O)CN(c2cccc(Cl)c2Cl)S(C)(=O)=O)cc1 | 0 | 15 | 22* | i | -1 | 6 | 8
O=C(Nc1ccc(F)cc1)c1sc2cc(C(F)(F)F)cnc2c1-c1cccs1 | 1 | -2 | 11* | i | 10 | 6 | 6
COc1cc(O)c(CC=C(C)C)c(O)c1C(=O)CCc1ccc(O)cc1 | -4 | 13 | 36* | i | 28 | 32* | 6
CC(O)C(NS(=O)(=O)c1ccc(Cl)cc1)C(=O)OCCOc1ccc(F)cc1 (centres undefined) | 11 | 7 | 3 | i | -3 | . | .
COc1cccc2sc(N(CCN(C)C)C(=O)/C=C/c3cccs3)nc12 | 7 | 33 | 7 | i | 4 | . | .
COc1ccc(CNc2nc(NCc3ccc(OC)cc3)c3[nH]cnc3n2)cc1 | 5 | 11 | 12* | i | -12 | 8.8* | 3
NC(=O)CC(NC(=O)Cc1ccc(Br)cc1)c1ccc(NC2CCCCCCC2)c([N+](=O)[O-])c1 (centres undefined) | 8 | -3 | 11* | i | 2 | 6 | 1
CC(c1nc2ccccc2c(=O)[nH]1)N1CCCN(S(=O)(=O)c2ccc(F)cc2)CC1 (centres undefined) | 5 | -2 | -2 | i | 26 | . | .
COc1ccc(/C=C2/C(=O)ON=C2c2ccccc2)cc1OC | -1 | 4 | 0 | i | -1 | . | .
CCn1cc(Cl)c(C(=O)N2N=C(c3ccc4ccccc4c3)CC2c2ccccc2O)n1 (centres undefined) | 17 | 18 | 20* | i | 0 | 4 | 10

Screening data deposited in PubChem by several laboratories.
